Sampled rows, rich in hits. Any-hit rate of the full collection: about 2.1%.
Cardio protect: protects H9c2 cardiomyocytes from peroxide injury; H2O2 injury protection, ATPLite, 2 h; protection from H2O2 cell death, % at 20 µM; 0.63% of 360,000 active;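 active = compounds giving at least 50% protection of heart cells from peroxide-induced death in the single-dose screen, raw or plate-pattern-corrected value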
PfGluPho inh: PfG6PD (Plasmodium falciparum) enzyme inhibition. PfGluPho enzyme, NADPH resazurin-diaphorase fluorescence. inhibition, % at 20 µM. 0.78% of 350,000 active. AID 504690;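 active = inhibition reaching at least a set limit at 20 µM in the primary screen, cut at about 59% in these data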
B2AR ag: agonists of human beta-2 adrenergic receptor inducing internalization; 0.43% of 340,000 active; Am2.2-beta2AR cells, FAP receptor internalization, flow cytometry; AID 504454; response, % (concentration not given with the values);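 active = response above a set limit, near 3 SD of response in nonfluorescent compounds, cut at about 42% in these data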
aDG glyco act: increases alpha dystroglycan glycosylation. activation, % at 10 µM. 0.22% of 360,000 active. AID 624168. Pro5-aDG cells, alpha-DG glycosylation AlphaScreen (IIH6); 0% Pro5, 100% B10-LARGE cell signal;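 active = activation of at least 8% versus controls, or a plate z-score of at least 8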;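 note: Pro5 are CHO cells carrying HIG-tagged alpha-DG that lacks glycosylation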
HKDC1 inh: inhibitors of human hexokinase HKDC1. Q2TB90. recombinant HKDC1, G6PDH/diaphorase resazurin coupled fluorescence. inhibition, % at 20 µM. 0.16% of 340,000 active. AID 493160;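 active = inhibition above about 35% when tested at 20 µM, limit read from the data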
Target sequence (Q2TB90 whole entry, looked up): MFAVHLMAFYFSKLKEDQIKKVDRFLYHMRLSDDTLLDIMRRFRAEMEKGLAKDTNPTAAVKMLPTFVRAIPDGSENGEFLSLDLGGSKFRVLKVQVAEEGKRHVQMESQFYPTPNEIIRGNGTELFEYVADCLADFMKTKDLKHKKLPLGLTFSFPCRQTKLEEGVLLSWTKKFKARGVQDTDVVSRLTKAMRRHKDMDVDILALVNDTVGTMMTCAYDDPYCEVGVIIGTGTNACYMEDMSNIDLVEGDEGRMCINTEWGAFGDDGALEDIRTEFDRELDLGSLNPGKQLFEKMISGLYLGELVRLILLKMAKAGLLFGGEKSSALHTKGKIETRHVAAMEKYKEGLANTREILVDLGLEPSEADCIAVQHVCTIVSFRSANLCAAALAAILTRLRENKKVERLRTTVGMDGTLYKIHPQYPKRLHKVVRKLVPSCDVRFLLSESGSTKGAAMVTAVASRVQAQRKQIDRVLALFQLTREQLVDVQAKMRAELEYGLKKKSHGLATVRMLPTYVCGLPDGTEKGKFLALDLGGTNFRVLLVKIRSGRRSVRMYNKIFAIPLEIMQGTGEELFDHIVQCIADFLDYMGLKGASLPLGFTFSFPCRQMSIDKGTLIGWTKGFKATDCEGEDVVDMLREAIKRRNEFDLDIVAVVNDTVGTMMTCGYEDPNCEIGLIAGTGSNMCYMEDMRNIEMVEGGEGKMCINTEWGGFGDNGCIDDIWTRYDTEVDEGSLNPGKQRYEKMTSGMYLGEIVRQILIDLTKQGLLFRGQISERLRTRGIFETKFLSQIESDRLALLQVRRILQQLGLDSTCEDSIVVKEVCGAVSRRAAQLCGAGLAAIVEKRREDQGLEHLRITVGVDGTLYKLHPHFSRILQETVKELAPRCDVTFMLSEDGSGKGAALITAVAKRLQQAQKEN
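Assay system – recombinant HKDC1 (HK5) hexokinase enzyme, produced in-house · Input – HKDC1 at 5 µg/mL · Reagent – glucose plus 1 mM ATP as hexokinase substrates · Timing – 90 min reaction incubation at room temperature, dark · Measured by – G6PDH/diaphorase-coupled fluorescence, 1 mM NADP, 100 µM resazurin, 525/613 nm · Benchmarks – DMSO-enzyme wells negative, buffer-substituted wells positive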
UCH37 DUB inh: human UCH37 deubiquitinating enzyme inhibition. Q9Y5K5. purified proteasome/UCH37, Ub-AMC cleavage fluorescence. inhibition, % (concentration not given with the values). 0.33% of 330,000 active. AID 588478;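 active = mean inhibition over replicate wells above about 20%, limit read from the data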
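Signal – fluorescence, ex 355 nm, em 460 nm · System – Proteasome-bound UCH37 · Input – 0.15 nM proteasome as dispensed · Timing – 30 min preincubation with enzyme, 25 min cleavage at room temperature · Read-out basis – percent inhibition of cleavage signal versus uninhibited and no-proteasome wells · Medium – Tris-HCl pH 7.4 with ATP-MgCl2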
Each line names hits and unclear results; the compound was inactive in the other large screens; ! = repeats disagree.

COc1ccc(-c2cc(C(=O)Nc3ccccc3N3CCOCC3)c3ccccc3n2)cc1OC	Cardio protect 61.7
COc1cccc(CN(C)C(=O)c2cc(COc3c(F)cccc3F)on2)c1	none
O=C(CNc1ccccc1F)NN=CC1CC=CCC1 (stereo not given)	none (no result: Cardio protect, PfGluPho inh, B2AR ag, aDG glyco act, HKDC1 inh)
COc1ccc(/C=C2\SC(=S)N(CCCC(=O)NNC(=O)c3ccccc3O)C2=O)cc1	none (no result: UCH37 DUB inh)
COc1c(C)cc(Br)cc1C(=O)Nc1cccc(-c2nc3ncccc3o2)c1	Cardio protect 115
O=C(C[n+]1cccc(C=NO)c1)N(Cc1ccccc1)Cc1ccccc1	none (no result: Cardio protect, PfGluPho inh, B2AR ag, aDG glyco act, HKDC1 inh)
Cc1ccc(S(=O)(=O)N2CCOC2CNC(=O)C(=O)NCCc2c[nH]c3ccccc23)cc1 (stereo not given)	UCH37 DUB inh 29.0
CC(=O)Nc1ccc2c(c1)CCc1ccccc1-2	none
O=S(=O)(Nc1ccc(-c2cn3ccccc3n2)cc1)c1ccccc1	none
COc1cc(-c2cc(C(=O)Nc3ccc(S(=O)(=O)NCc4ccco4)cc3)c3ccccc3n2)cc(OC)c1OC	Cardio protect 61.2
O=C(NN=Cc1ccc(OCc2cnc(Cl)s2)cc1)c1ccncc1	none (no result: Cardio protect, PfGluPho inh, B2AR ag, aDG glyco act, HKDC1 inh)
CC(=O)n1cc([C@@H]2C=C(C(=O)N3CCN(C)CC3)O[C@H](OCc3ccc(CO)cc3)C2)c2ccccc21	none
O=C(Oc1ccc2c(-c3ccccc3)cc(=O)oc2c1)C1CCCCC1	Cardio protect 87.6
CN(C)c1ccc(C(C(=O)NCC2CCCO2)N(Cc2ccco2)C(=O)c2snc(C(N)=O)c2N)cc1 (stereo not given)	Cardio protect 52 (no result: UCH37 DUB inh)
O=C(CNC(=O)c1ccccc1)NN=Cc1ccc([N+](=O)[O-])s1	none (no result: Cardio protect, PfGluPho inh, B2AR ag, aDG glyco act, HKDC1 inh)
COc1ccccc1NC(=O)c1cc(-c2cc(OC)c(OC)c(OC)c2)nc2ccccc12	Cardio protect 66.4
O=C(O)/C=C/C(=O)Nc1ccc(Oc2ccccc2)cc1	none
O=[N+]([O-])c1ccc(N2CCCCC2)s1	UCH37 DUB inh 20.2
CCOc1cc(C=NNC(=O)C2CCCC2)ccc1O	none (no result: Cardio protect, PfGluPho inh, B2AR ag, aDG glyco act, HKDC1 inh)
O=C(Oc1ccc2c(-c3ccccc3)cc(=O)oc2c1)c1cccs1	none
CC(OC(=O)Cn1[nH]c(=O)c2ccccc2c1=O)C(=O)Nc1ccc(F)cc1Cl (stereo not given)	Cardio protect 67
CC1CC(C)CN(S(=O)(=O)c2ccc(C(=O)Nc3sccc3C(N)=O)cc2)C1 (stereo not given)	none
O=C(CCc1nc2ccccc2c(=O)[nH]1)OCCOc1ccc(Cl)cc1	Cardio protect 65.6
CCn1c(/C=C/c2ccc(O)c(O)c2)nc2ccccc2c1=O	Cardio protect 70.5
COc1cccc(S(=O)(=O)NCc2ccc(C(=O)Nc3ccc(Cl)cc3)cc2)c1	none
Cc1cccc2sc(NNC(=O)c3cc(=O)c4ccccc4o3)nc12	none (no result: UCH37 DUB inh)
Cn1c(=O)n(CCc2ccccc2)c(=O)c2c1nc1n2CCN1Cc1ccco1	Cardio protect 98.1
Cc1ccsc1C=NNc1ccc(C(=O)O)cc1	none (no result: Cardio protect, PfGluPho inh, B2AR ag, aDG glyco act, HKDC1 inh)
COc1cccc(-c2nnc(NC(=O)c3ccc(S(=O)(=O)N4CC(C)OC(C)C4)cc3)o2)c1 (stereo not given)	Cardio protect 55.5
C=CCOC(=O)C1=C(C)NC(SCC(=O)NC(=O)OCC)=C(C#N)C1c1cccnc1 (stereo not given)	B2AR ag 57!
C/C(=C\C(=O)c1ccc(Br)cc1)NCc1ccccc1	B2AR ag 46.4
O=C(CN1CCSCC1)NN=Cc1cccc(Cl)c1	none (no result: Cardio protect, PfGluPho inh, B2AR ag, aDG glyco act, HKDC1 inh)
COc1ccc2nc(-c3ccccn3)[nH]c2c1	none
O=C(Cc1ccccc1)NCc1ccccn1	none
CCCCn1c(N)c(N(CCOC)C(=O)CCNC(=O)NC23CC4CC(CC(C4)C2)C3)c(=O)[nH]c1=O	none
O=C(N/N=C/c1ccc([N+](=O)[O-])s1)c1cccc(Br)c1	aDG glyco act 8.9 (no result: UCH37 DUB inh)
CCCOc1ccc(/C=C/C(=O)Nc2ccc([N+](=O)[O-])cc2)cc1	none
CCc1nc2ccccc2c(C(=O)OCc2nc3ccccc3c(=O)[nH]2)c1C	Cardio protect 55.7
Cc1ccc2sc(NNC(=O)c3cc(=O)c4ccccc4o3)nc2c1C	Cardio protect 56.1 (no result: UCH37 DUB inh)
Cc1cc(C)cc(Nc2nc(-c3ccc(S(=O)(=O)N4CCCC4)cc3)cs2)c1	none
O=C(COC(=O)CCc1nc2ccccc2c(=O)[nH]1)NCc1ccc(F)cc1	Cardio protect 50.5
CCC1(C)Cc2c(sc3nc(NN)n(C)c(=O)c23)CO1 (stereo not given)	Cardio protect 51.3
O=C(N[C@@H](Cc1ccccc1)C(=O)CCl)OCc1ccccc1	B2AR ag 47.3
C#CCOCCOCCOCCNc1nc(N2CCN(C(=O)[C@H](CCC(=O)O)n3cc(C(N)[C@H](C)CC)nn3)CC2)nc(N2CCN(C(=O)[C@H](Cc3cc4ccccc4[nH]3)n3cc(C(N)[C@H](C)CC)nn3)CC2)n1 (stereo not given in full)	none (no result: Cardio protect, PfGluPho inh, B2AR ag, aDG glyco act, HKDC1 inh)
O=C(Cc1n[nH]c(=O)c2ccccc12)NCc1ccccn1	Cardio protect 54.1
COc1ccc(OCC(=O)NCc2n[nH]c(=O)c3ccccc23)cc1	Cardio protect 77.8
CCOC(=O)Oc1ccc2oc(=O)cc(C)c2c1	none
CCCCn1nc(C(=O)Oc2ccc3c(C)cc(=O)oc3c2)c2ccccc2c1=O	Cardio protect 51.5
O=C(CC(=O)NN=Cc1ccc(F)cc1)NCCc1ccccc1	none (no result: Cardio protect, PfGluPho inh, B2AR ag, aDG glyco act, HKDC1 inh)
Cc1ccc(C)c(S(=O)(=O)N2CCN(C(=O)Cn3[nH]c(=O)c4ccccc4c3=O)CC2)c1	Cardio protect 60.8
Cc1ccc(-c2nn3c(C)nnc3s2)cc1NC(=O)CSc1ccc(Cl)cc1	none
CC1=NC(=O)C(N=Nc2ccccc2)N1c1ccccc1 (stereo not given)	none
O=C(CSc1nc2ccccc2o1)NCc1n[nH]c(=O)c2ccccc12	Cardio protect 57.0
O=C(COc1ccc(Cl)cc1)NCc1n[nH]c(=O)c2ccccc12	Cardio protect 80.8
Cc1cc(NC(=O)c2cccs2)cc(-c2nc3ncccc3o2)c1O	Cardio protect 58.5
O=[N+]([O-])c1cc(C=Nn2cnnc2)ccc1N1CCCC1	UCH37 DUB inh 21.4 (no result: Cardio protect, PfGluPho inh, B2AR ag, aDG glyco act, HKDC1 inh)
CCCCCCCCOC(=O)c1cc([N+](=O)[O-])c(Sc2ncnc3nc[nH]c23)c([N+](=O)[O-])c1	B2AR ag 99.2 (no result: UCH37 DUB inh)

Source: PubChem (several laboratories)
